The structures appear in SMILES notation.

Six compounds from PMC3312795 (European Journal of Medicinal Chemistry, 2012) can be followed below.

Test [1] concerns SA11 rotavirus. Kind of test: Rotavirus. The note with it: MA104, in Primates, 24 h, read-out: ED50, rotavirus (SA11) replication, MA104 cells, TCID50 titers at 24 hr post infection, average of at least 3 independent tests. It is filed as cell-based, rotavirus SA11 (primate G3).
Test [2] deals with SA11 rotavirus. Kind of test: Pre-treatment of SA11 rotavirus with compound. The class given is cell-based, rotavirus SA11 (primate G3). The note with it: pre-treatment with compound at 100 M (so in the source), 37 °C for 2 hrs.
For a further test, the system named is Huh-7 cells. Briefly: Lipid droplet development in Huh-7 cells. The note with it: various concentrations. It is filed as cell-based, human. The gist of the method:
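Spontaneous lipid droplet formation in confluent Huh-7 cells given various concentrations of test compound or 0.1% DMSO mock for 72 hr. Medium then replaced with NBD-cholesterol (1 μg/ml) medium for a further 12 hr. Cells fixed in 4% formaldehyde for 10 min, PBS-washed, and fluorescence viewed by microscopy. Untreated 1-day-old and 4-day-old cells served as references.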

Test [3] relates to SA11 rotavirus. Briefly: Rotavirus. It is filed as cell-based, rotavirus SA11 (primate G3). The note with it: SA11, MOI of 2, 12 hr post infection. The gist of the method: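 Confluent MA104 monolayers inoculated 1 hr, PBS-washed, then held in MEM with test compound (below 50 μM; below 20 μM for some) or 0.1% DMSO plus trypsin 1 μg/ml. At 12 hr, IFA: methanol fix (RT, 30 min), anti-VP6 mAb, FITC anti-mouse IgG. Western: lysates sonicated, 10% gel, anti-VP6 with β-actin loading control, chemiluminescent detection.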

Regarding `CCCCCCCCCCCCCCCCNc1ccc(C(=O)O)cc1` [PHB, hexadecylamino-p-amino benzoic acid], the EC50 in the test with SA11 rotavirus [1] was 11.3 to 28.5 µM.
Still for that read-out and setting: under `C=C(C)[C@@H]1CC[C@]2(C(=O)O)CC[C@]3(C)[C@H](CC[C@@H]4[C@@]5(C)CC[C@H](O)C(C)(C)[C@@H]5CC[C@]43C)[C@@H]12` [Betulinic acid, betulinic acid] stands 11.3 to 28.5 µM.
In the case of `CCC/C=C/C/C=C/C=C/C=N/NN=O` [Triacsin C], the “effect of pre-treatment of SA11 rotavirus on viral titer (virucidal effect)” value with SA11 rotavirus [2] is “did not affect the viral titer”. Besides, in the test with Huh-7 cells, the “suppression of increase in lipid droplets” value is on record as “dose-dependent”. Also, the “anti-rotaviral effects by Western blot analysis and IFA” value in the test on SA11 rotavirus [3] is “confirmed”.
For `CCC/C=C/C/C=C/C=C/CNc1ccc(C(=O)O)cc1` [1e, 4-((2E,4E,7E)-Undeca-2,4,7-trienylamino)benzoic acid], in that order: “did not affect the viral titer”, “dose-dependent” and “confirmed”.
`CCC/C=C/C/C=C/C=C/C=N/N1CCCS1(=O)=O` [1ba, 2-[(2E,4E,7E)-Undeca-2,4,7-trienylideneamino]-1,1-dioxo-1-isothiazolidine]: in the test on Huh-7 cells, the “suppression of increase in lipid droplets” value is on record as “dose-dependent”. Besides, the “anti-rotaviral effects by Western blot analysis and IFA” value in the test on SA11 rotavirus [3] is on record as “confirmed”.
`C=C1C(=O)O[C@H](CCCCCCCC)[C@H]1C(=O)O` [C75]: the EC50 in the test with SA11 rotavirus [1] was 11.3 to 28.5 µM.
